Data as given in the RNAGym collection of RNA variant scans (doi:10.1038/s41586-018-0170-7).

B1: tRNA (parent)
chain: GUUCCGUUGGCGUAAUGGUAACGCGUCUCCCUCCUAAGGAGAAGACUGCGGGUUCGAGUCCCGUACGGAACG

Variants of: B1
Assay: yeast fitness, log relative to wild type (ln ratio); higher = fitter; tRNA-Arg(CCU), competitive growth, 37 C, 1 M NaCl
Procedure, shortened: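 In BY4742 missing the chromosomal gene, a combinatorial tRNA-Arg(CCU) variant library was maintained on a HIS3 centromeric plasmid. Selection ran ~6.5 generations (~26.5 h) in SC-HIS 1M NaCl at 37 °C, following 4 generations in SC-HIS at 30 °C, with three outputs per input and variant counts by 125 bp paired-end Illumina sequencing. Fitness is the natural log of a genotype's generations relative to the wild type's, with generations taken as inverse-variance-weighted, OD-scaled log2 output/input frequency.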

Row | Variant | yeast fitness (ln)
1 | U2G A70U C71U | -0.017
2 | U2G C27U A69G C71U | -0.152
3 | U2G C27U A43C C46U C66U C71U | -0.292
4 | U2G C27U C46U A69G A70U C71U | -0.563
5 | U2G C27U C46U C66U A70U | -0.0345
6 | U2G C27U C46U C66U A70G | -0.117
7 | U2G C27U A43C A69G A70G | -0.238
8 | U2G C27U A43C A69G A70U | -0.267
9 | U2G C27U C46U C66U C71U | -0.214
10 | U2G A43C C46U C66U A70G | -0.0585
11 | U2G A43C C46U C66U A70U | -0.101
12 | U2G C27U A43C C46U A69G A70U | -0.0275
13 | U2G C27U A43C C46U A69G A70G | -0.114
14 | U2G C27U A70G | -0.136
15 | U2G C27U A70U | -0.0184
16 | U2G C27U A69G A70U C71U | -0.518
17 | U2G C27U A43C C46U C66A A70U C71U | -0.262
18 | U2G C27U C46U A70U | -0.00918
19 | U2G C27U C46U A70G | -0.0813
20 | U2G C27U A43C C46U A70U C71U | -0.0906
21 | U2G A43C C46U C66U | -0.14
22 | U2G C27U A43C C66A A69G C71U | -0.355
23 | U2G C27U A43C C66U A70U C71U | -0.333
24 | U2G A43C C46U C71U | -0.0479

Row | Variant | yeast fitness (ln)
25 | U2G C27U A70G C71U | -0.178
26 | U2G C27U C46U C66U A69G C71U | -0.312
27 | U2G A43C C66U A70G C71U | -0.22
28 | U2G C27U A43C C66U A70G C71U | -0.331
29 | U2G C27U A43C C46U C66A A69G A70U C71U | -0.498
30 | U2G C27U C46U C71U | -0.099
31 | U2G C27U A43C A70G C71U | -0.151
32 | U2G C27U A43C A70G | -0.178
33 | U2G C27U A43C A70U | -0.0184
34 | U2G A69G | -0.112
35 | U2G A43C C66A A70U C71U | -0.316
36 | U2G C27U A43C C46U C66A C71U | -0.182
37 | U2G C27U A43C C46U C66U A69G A70U C71U | -0.395
38 | U2G C27U A43C C46U C66A A69G C71U | -0.34
39 | U2G A43C C66A A70G C71U | -0.237
40 | U2G A43C C66U A69G A70U C71U | -0.468
41 | U2G C27U C46U C66A A69G A70U | -0.0493
42 | U2G C27U C46U C66A A69G A70G | -0.163
43 | U2G A43C C66A A69G A70G C71U | -0.235
44 | U2G A70G C71U | -0.268
45 | U2G A43C C66U A69G C71U | -0.455
46 | U2G A43C C66U A69G A70G C71U | -0.304
47 | U2G A43C C46U C66A A70U C71U | -0.193
48 | U2G A43C C66A A70U | -0.0996

Row | Variant | yeast fitness (ln)
49 | U2G A43C C66A A70G | -0.103
50 | U2G C27U C46U C66U A69G A70G C71U | -0.245
51 | U2G A43C C46U C66A A70G C71U | -0.165
52 | U2G A69G A70G C71U | -0.191
53 | U2G A43C C46U C66U C71U | -0.2
54 | U2G C27U A43C C66U A70U | -0.205
55 | U2G C27U A43C C66U A70G | -0.257
56 | U2G C27U C46U A70G C71U | -0.216
57 | U2G C27U A43C C66A A70U C71U | -0.319
58 | U2G C27U A43C C66A A69G A70G | -0.42
59 | U2G C27U A43C C66A A69G A70U | -0.291
60 | U2G C27U A69G A70G | -0.217
61 | U2G C27U A69G A70U | -0.0281
62 | U2G C27U C46U A69G C71U | -0.112
63 | U2G A43C C66A A69G A70G | -0.162
64 | U2G A43C C66A A69G A70U | -0.231
65 | U2G A43C C66A | -0.0672
66 | U2G A43C C66U | -0.19
67 | U2G C27U A43C C46U C66A A69G A70G C71U | -0.183
68 | U2G C27U A43C C46U C66A A69G A70U | -0.175
69 | U2G C27U A43C C46U C66A A69G A70G | -0.21
70 | U2G C27U A43C A69G A70G C71U | -0.204
71 | U2G C27U C46U C66U A69G | -0.211
72 | U2G A43C C46U C66U A69G C71U | -0.279

Row | Variant | yeast fitness (ln)
73 | U2G C27U C46U C66A A70G | -0.0963
74 | U2G C27U C46U C66A A70U | -0.143
75 | U2G A43C C66U A70G | -0.156
76 | U2G A43C C66U A70U | -0.268
77 | U2G C27U C46U A69G A70U | -0.0139
78 | U2G C27U C46U A69G A70G | -0.355
79 | U2G C27U A43C C46U C66U A70U | -0.271
80 | U2G C27U A43C C46U C66U A70G | -0.161
81 | U2G C27U C46U C66U A70G C71U | -0.175
82 | U2G C27U A43C C46U C71U | -0.0621
83 | U2G C27U A43C C71U | -0.157
84 | U2G C27U A43C C46U C66U A70G C71U | -0.231
85 | U2G C27U C46U | -0.0742
86 | U2G C27U A43C C46U C66U A69G | -0.231
87 | U2G A69G C71U | -0.101
88 | U2G C27U A43C C46U A70U | -0.00371
89 | U2G C27U A43C C46U A70G | -0.227
90 | U2G C27U A43C C46U C66U A70U C71U | -0.265
91 | U2G C27U C46U A69G | -0.0724
92 | U2G A43C C46U C66U A69G A70G C71U | -0.244
93 | U2G A43C C66A A69G A70U C71U | -0.28
94 | U2G C27U A43C C46U C66A A70G C71U | -0.162
95 | U2G C27U C46U C66A | -0.0734
96 | U2G C27U C46U C66U | -0.0703

Row | Variant | yeast fitness (ln)
97 | U2G A43C C46U C66A C71U | -0.148
98 | U2G C27U C46U C66U A69G A70G | -0.187
99 | U2G C27U C46U C66U A69G A70U | -0.392
100 | U2G C27U C46U C66A A69G C71U | -0.301
101 | U2G A43C C46U C66U A69G A70U C71U | -0.413
102 | U2G C27U A43C C46U C66A A70G | -0.16
103 | U2G C27U A43C C46U C66A A70U | -0.0794
104 | U2G C27U A43C C46U C66U A69G A70G C71U | -0.249
105 | U2G C27U A43C C46U A69G C71U | -0.193
106 | U2G C27U C46U C66U A70U C71U | -0.308
107 | U2G A43C C46U C66U A70G C71U | -0.156
108 | U2G C27U A43C C66U A69G A70U C71U | -0.42
109 | U2G A43C C66U A69G A70U | -0.307
110 | U2G A43C C66U A69G A70G | -0.222
111 | U2G C27U A43C A70U C71U | -0.235
112 | U2G C27U A43C C66A A69G A70G C71U | -0.305
113 | U2G C27U A43C C66U A69G A70U | -0.346
114 | U2G C27U A43C C66U A69G A70G | -0.348
115 | U2G A43C C46U C66U A69G A70U | -0.172
116 | U2G A43C C46U C66U A69G A70G | -0.173
117 | U2G C27U | -0.0566
118 | U2G C27U A70U C71U | -0.0745
119 | U2G C27U C46U C66A A69G A70G C71U | -0.184
120 | U2G C27U C46U C66A A70U C71U | -0.134

Row | Variant | yeast fitness (ln)
121 | U2G C27U C46U C66A A70G C71U | -0.228
122 | U2G A43C C46U C66A A70G | -0.119
123 | U2G A43C C46U C66A A70U | -0.0637
124 | U2G C27U A43C C66A C71U | -0.238
125 | U2G C27U A43C C66U A69G A70G C71U | -0.402
126 | U2G A69G A70U C71U | -0.25
127 | U2G C27U C46U A69G A70G C71U | -0.169
128 | U2G A70U | -0.00577
129 | U2G A70G | -0.0201
130 | U2G C27U A43C C46U A69G A70U C71U | -0.295
131 | U2G C27U C46U C66U A69G A70U C71U | -0.376
132 | U2G C27U A43C C46U C66U A69G A70U | -0.221
133 | U2G C27U A43C C46U C66U A69G A70G | -0.275
134 | U2G C27U A43C C66U A69G C71U | -0.354
135 | U2G C27U A43C A69G A70U C71U | -0.364
136 | U2G C27U A43C C46U C66U A69G C71U | -0.394
137 | U2G A43C C66A C71U | -0.267
138 | U2G C27U A43C | -0.0611
139 | U2G C27U A43C C46U A69G | -0.0569
140 | U2G C27U A43C C66A A69G A70U C71U | -0.477
141 | U2G C27U A43C A69G C71U | -0.318
142 | U2G C27U C46U C66A A69G A70U C71U | -0.383
143 | U2G A43C C66U C71U | -0.343
144 | U2G C27U A43C C66U C71U | -0.364

Row | Variant | yeast fitness (ln)
145 | U2G A43C C66U A70U C71U | -0.351
146 | U2G C27U A69G | -0.0592
147 | U2G A43C C46U C66A A69G C71U | -0.302
148 | U2G C27U A43C C66A A70G C71U | -0.257
149 | U2G A43C C46U C66U A69G | -0.199
150 | U2G C27U A69G A70G C71U | -0.178
151 | U2G A69G A70G | -0.147
152 | U2G A69G A70U | -0.00206
153 | U2G C27U A43C A69G | -0.0811
154 | U2G C27U A43C C46U | -0.0622
155 | U2G A43C C46U C66A A69G A70U C71U | -0.443
156 | U2G C27U A43C C46U C66A | -0.124
157 | U2G C27U A43C C46U C66U | -0.146
158 | U2G A43C C46U C66U A70U C71U | -0.214
159 | U2G C27U A43C C46U A70G C71U | -0.115
160 | U2G C27U A43C C66A | -0.171
161 | U2G C27U A43C C66U | -0.214
162 | U2G C27U C46U C66A C71U | -0.163
163 | U2G C27U C46U A70U C71U | -0.0474
164 | U2G C27U A43C C66A A70G | -0.179
165 | U2G C27U A43C C66A A70U | -0.0548
166 | U2G A43C C71U | -0.102
167 | U2G C27U A43C C46U A69G A70G C71U | -0.132
